The values that follow come from ChEMBL document CHEMBL3856275, “Discovery of Second Generation Reversible Covalent DPP1 Inhibitors Leading to an Oxazepane Amidoacetonitrile Based Clinical Candidate (AZD7986)” (J Med Chem, 2016).

pIC50: −log10 of the molar value. Values after ≈ are worked out from the molar mass of the structure shown. A value given as a limit tells only on which side of the number the result lay.

The nature of data set [1]: Half life in Han Wistar rat at 1 mg/kg, iv and 3 mg/kg, po. It counts as ADME, organism-based. Particulars: in vivo. In a few lines: (§1)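 Han Wistar rat PK with 1 mg/kg iv and 3 mg/kg po doses, both in pH3 buffer. Clearance is given in ml/min/kg, Vss in L/kg and t1/2 in h.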
Data set [2] in a line: Efflux ratio of apparent permeability across basolateral to apical over apical to basolateral side in human Caco2 cells at 10 uM after 1 hr by LC-MS method. The following applies: Caco-2.
The nature of data set [3]: Clearance in Han Wistar rat at 1 mg/kg, iv and 3 mg/kg, po. It counts as ADME, organism-based. Particulars: in vivo. The essentials:
as §1

Data set [4] in a line: Clearance in Beagle dog at 1 mg/kg, iv and 2 mg/kg, po. The data set is classed as ADME, organism-based, Canis lupus familiaris. The following applies: in vivo.
Data set [5] concerns the target Voltage-gated inwardly rectifying potassium channel KCNH2 (Homo sapiens, UniProt Q12809).
Data set [6] in a line: Volume of distribution at steady state in Beagle dog at 1 mg/kg, iv and 2 mg/kg, po. The data set is classed as ADME, organism-based, Canis lupus familiaris. The following applies: in vivo, read-out: Vdss.
Data set [7] is described as follows: Protein binding in rat plasma at 10 uM after 6 hrs by LC-MS/MS method. The data set is classed as ADME, cell-free. Particulars: read-out: PPB (converted).
Data set [8] can be described thus: Intrinsic clearance in rat hepatocytes assessed per 10^6 cells at 1 uM after 10 to 90 mins by LC-MS/MS method. The data set is classed as ADME, cell-based, Hepatocyte.
A short description of data set [9]: physchem. Particulars: octanol/water, pH 7.4.
Data set [10] can be described thus: Apparent permeability across apical to basolateral side in human Caco2 cells at 10 uM after 1 hr by LC-MS method. The following applies: Caco-2.
Data set [11] in a line: physchem. The following applies: phosphate buffered saline, pH 7.4.
Data set [12] in a line: Propionaldehyde reactivity assessed as half life of the compound at pH 7.4 by LC-UV method. The data set is classed as physicochemical.
A short description of data set [13]: Intrinsic clearance in human hepatocytes assessed per 10^6 cells at 1 uM after 10 to 90 mins by LC-MS/MS method. It counts as ADME, cell-based, Hepatocyte.
A short description of data set [14]: Oral bioavailability in Beagle dog at 2 mg/kg. The data set is classed as ADME, organism-based, Canis lupus familiaris. The following applies: in vivo.
The target of data set [15] is T1, Dipeptidyl peptidase 1 (Homo sapiens, UniProt P53634). The experiment in a line: Inhibition of DPP1 in human U937 cells using Gly-Phe-AFC as substrate preincubated for 60 mins followed by substrate addition by fluorescence assay. It counts as cell-based, U-937.
Data set [16] can be described thus: Apparent permeability across basolateral to apical side in human Caco2 cells at 10 uM after 1 hr by LC-MS method. Particulars: Caco-2.
Data set [17] in a line: Intrinsic clearance in human liver microsomes at 1 uM after 5 to 40 mins by LC-MS/MS method. Particulars: read-out: CLH. The data set is classed as ADME.
Data set [18] in a line: Volume of distribution at steady state in Han Wistar rat at 1 mg/kg, iv and 3 mg/kg, po. The data set is classed as ADME, organism-based. Particulars: in vivo, read-out: Vdss. In a few lines: as §1
Data set [19] can be described thus: Protein binding in dog plasma at 10 uM after 6 hrs by LC-MS/MS method. The data set is classed as ADME, cell-free, Canis lupus familiaris. Particulars: read-out: PPB (converted).
The nature of data set [20]: Intrinsic clearance in dog hepatocytes assessed per 10^6 cells at 1 uM after 10 to 90 mins by LC-MS/MS method. It counts as ADME, cell-based, Canis lupus familiaris, Hepatocyte.
Data set [21] in a line: Half life in Beagle dog at 1 mg/kg, iv and 2 mg/kg, po. The data set is classed as ADME, organism-based, Canis lupus familiaris. The following applies: in vivo.
Data set [22] in a line: Protein binding in human plasma at 10 uM after 6 hrs by LC-MS/MS method. The data set is classed as ADME, cell-free. The following applies: read-out: PPB (converted).
The nature of data set [23]: Oral bioavailability in Han Wistar rat at 3 mg/kg. The data set is classed as ADME, organism-based. Particulars: in vivo. The essentials:
as §1

The target of data set [24] is T1, Dipeptidyl peptidase 1. The experiment in a line: Inhibition of human recombinant DPP1 using Gly-Arg-AMC as substrate preincubated for 30 mins followed by substrate addition by fluorometric assay. In a few lines:
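Isolated human recombinant DPP1 was run in a fluorometric assay in piperazine-based buffer. Compound was pre-incubated with enzyme for 30 min at rt, then Gly-Arg-AMC dipeptide substrate was added. Data were curve-fitted to give pIC50, as the mean of at least two experiments.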

Data set [25] in a line: Clearance in Sprague-Dawley rat at 1 mg/kg, iv or 3 mg/kg, po. The following applies: in vivo. The data set is classed as ADME, organism-based.
The nature of data set [26]: Volume of distribution at steady state in Sprague-Dawley rat at 1 mg/kg, iv or 3 mg/kg, po. The following applies: in vivo, read-out: Vdss. It counts as ADME, organism-based.
Data set [27] can be described thus: Oral bioavailability in Sprague-Dawley rat at 3 mg/kg. It counts as ADME, organism-based. Particulars: in vivo.
Data set [28] is described as follows: Half life in Sprague-Dawley rat at 1 mg/kg, iv or 3 mg/kg, po. The data set is classed as ADME, organism-based. Particulars: in vivo.

T1 sequence (P53634 25-134 limits assumed): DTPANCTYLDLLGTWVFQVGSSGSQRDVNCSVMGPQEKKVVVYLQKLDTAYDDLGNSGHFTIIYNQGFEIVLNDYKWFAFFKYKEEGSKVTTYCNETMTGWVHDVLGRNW
T1 sequence (P53634 231-394 limits assumed): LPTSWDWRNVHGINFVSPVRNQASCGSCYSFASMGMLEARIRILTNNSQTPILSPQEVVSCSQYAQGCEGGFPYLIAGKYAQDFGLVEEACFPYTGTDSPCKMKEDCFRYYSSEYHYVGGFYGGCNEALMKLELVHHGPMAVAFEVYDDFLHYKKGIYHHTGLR
T1 sequence (P53634 395-463 limits assumed): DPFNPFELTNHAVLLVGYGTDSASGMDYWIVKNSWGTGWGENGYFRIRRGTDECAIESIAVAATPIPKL
Sequence of Voltage-gated inwardly rectifying potassium channel KCNH2 (Q12809 whole entry): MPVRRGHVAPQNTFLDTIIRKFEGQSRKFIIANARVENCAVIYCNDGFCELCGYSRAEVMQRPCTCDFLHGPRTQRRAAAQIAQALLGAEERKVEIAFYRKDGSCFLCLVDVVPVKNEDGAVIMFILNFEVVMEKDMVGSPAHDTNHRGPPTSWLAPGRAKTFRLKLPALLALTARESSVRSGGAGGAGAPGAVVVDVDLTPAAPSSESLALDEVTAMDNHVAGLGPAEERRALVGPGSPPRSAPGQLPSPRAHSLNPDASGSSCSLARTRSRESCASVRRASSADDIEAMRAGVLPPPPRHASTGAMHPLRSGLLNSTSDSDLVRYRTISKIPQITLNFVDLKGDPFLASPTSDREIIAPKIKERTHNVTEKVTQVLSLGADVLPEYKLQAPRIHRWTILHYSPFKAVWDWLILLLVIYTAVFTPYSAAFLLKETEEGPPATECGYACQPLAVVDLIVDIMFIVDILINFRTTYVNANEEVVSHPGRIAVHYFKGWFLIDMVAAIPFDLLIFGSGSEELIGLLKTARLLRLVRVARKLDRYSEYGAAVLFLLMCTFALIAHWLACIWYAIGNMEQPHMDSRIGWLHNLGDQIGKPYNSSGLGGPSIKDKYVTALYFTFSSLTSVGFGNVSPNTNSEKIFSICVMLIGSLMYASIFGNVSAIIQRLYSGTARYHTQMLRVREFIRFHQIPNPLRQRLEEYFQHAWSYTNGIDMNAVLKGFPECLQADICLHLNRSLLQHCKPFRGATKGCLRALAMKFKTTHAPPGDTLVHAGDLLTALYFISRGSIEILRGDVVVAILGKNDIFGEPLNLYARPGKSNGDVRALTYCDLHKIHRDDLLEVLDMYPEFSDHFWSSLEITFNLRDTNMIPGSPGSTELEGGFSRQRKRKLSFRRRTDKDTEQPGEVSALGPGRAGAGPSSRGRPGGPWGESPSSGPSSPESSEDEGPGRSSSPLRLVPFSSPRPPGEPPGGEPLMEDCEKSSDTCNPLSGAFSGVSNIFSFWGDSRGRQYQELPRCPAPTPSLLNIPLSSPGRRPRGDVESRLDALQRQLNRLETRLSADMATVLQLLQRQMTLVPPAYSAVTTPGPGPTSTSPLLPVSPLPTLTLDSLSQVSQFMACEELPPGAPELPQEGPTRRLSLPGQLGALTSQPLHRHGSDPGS

With `N#Cc1ccc(-c2ccc(C[C@@H](C#N)NC(=O)[C@@H]3CNCCCO3)cc2)cc1`, the half-life in data set [1] was 6.2 h; in data set [12], > 50 h; in data set [21] it was 10.7 h. Further, the efflux ratio at 1 h, 10 µM in data set [2] was 2.4. In addition, the values for the clearance in data set [3] and in data set [4] were 3.8 mL/min/kg and 4.1 mL/min/kg, respectively. Also, the values for the negative-log IC50 (pIC50) in data set [5], in data set [15] and in [24] were 4.77, 7.50 and 7.40, respectively. Also, the Vd in data set [6] is 3.9 L/kg; in data set [18], 2 L/kg. Moreover, the fraction unbound at 6 h, 10 µM in [7] is 0.24; in data set [19], 0.25; in [22], 0.09. Moreover, the figures for the CLH in data set [8] and in data set [20] were < 3.5 µL/min/10^6 cells and < 4 µL/min/10^6 cells, respectively. Also, the logD at 10 µM in [9] amounted to 1.1. For the same molecule, the Papp A→B at 1 h, 10 µM in [10] worked out at 19 ×10⁻⁶ cm/s. The molecule also displayed a kinetic solubility at 2 h in data set [11] of 170 µM (≈ 63.7 µg/mL). Moreover, the intrinsic clearance (CLint) in [13] was < 3.5 µL/min/10^6 cells. Also, the figures for the bioavailability in [14] and in [23] were 71% and 25%, respectively. In addition, the basolateral-to-apical permeability (Papp B→A) at 1 h, 10 µM in [16] amounted to 45 ×10⁻⁶ cm/s. The microsomal CLint at 1 µM in [17] was determined as 9.5 µL/min/mg.

For the molecule `Cc1cc(-c2ccc(C[C@@H](C#N)NC(=O)[C@@H]3CNCCCO3)cc2)cc2c1oc(=O)n2C`, the efflux ratio at 1 h, 10 µM in data set [2] came out at 5.9. Also, the pIC50 was < 4.48 in data set [5], 8.10 in data set [15] and 8.00 in [24]. Further, the fraction unbound at 6 h, 10 µM in data set [7] was 0.03; in data set [19], 0.13; in [22] it was 0.08. Further, the CLH in data set [8] and in data set [20] was < 3.5 µL/min/10^6 cells throughout. The clearance in data set [25] was determined as 1 mL/min/kg. Besides, the logD at 10 µM in data set [9] stood at 1.5. Further, the Papp A→B at 1 h, 10 µM in data set [10] was determined as 13 ×10⁻⁶ cm/s. The molecule also returned a solubility (kinetic) at 2 h in data set [11] of 175 µM (≈ 76 µg/mL). Moreover, the half-life is > 50 h in data set [12] and 8 h in data set [28]. Also, in [13], the intrinsic clearance (CLint) was < 3.5 µL/min/10^6 cells. Moreover, the Vd in [26] stood at 0.5 L/kg. Moreover, in [27], the bioavailability amounted to 24%. Also, in [16], the Papp B→A at 1 h, 10 µM turned out to be 76 ×10⁻⁶ cm/s. Also, the microsomal CLint at 1 µM in data set [17] was < 14 µL/min/mg.

Regarding `CCn1c(=O)oc2ccc(-c3ccc(C[C@@H](C#N)NC(=O)[C@@H]4CNCCCO4)cc3)cc21`, the clearance was determined as 6 mL/min/kg in data set [4] and 4 mL/min/kg in [25]. The Vd in [6] came to 9 L/kg; in data set [26] it was 2 L/kg. Also, the fraction unbound at 6 h, 10 µM in [7] was 0.08; in [19] it was 0.14; in data set [22] it was 0.06. The CLH in data set [8] and in [20] was < 3.5 µL/min/10^6 cells each time. For the same molecule, the half-life in data set [12] was > 50 h; in data set [28] it was 8 h; in data set [21], 16 h. Besides, in data set [13], the intrinsic clearance (CLint) was < 3.5 µL/min/10^6 cells. Further, the results for the bioavailability in data set [14] and in [27] were 85% and 36%, respectively. Also, in data set [17], the microsomal CLint at 1 µM was < 14 µL/min/mg.
